Here are results for one compound from ChEMBL document CHEMBL1142233, “Treatment of diabetes and atherosclerosis by inhibiting fatty-acid-binding protein aP2” (2007).

Each structure is given as a SMILES string. Calls of active or inactive are those of the source. The calls are words filed in the database; no cut-off is given here.

Experiment [1] concerns Macrophage. In words: Decrease in MCP1 production in mouse aP2+/+ macrophage cells after 24 hrs. It counts as functional, cell-based. The method in brief:
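Immortalized mouse macrophage lines (aP2−/−R re-expressing aP2) kept 24 h in RPMI plus 5% LPDS with inhibitor 0–25 μM in DMSO. MCP-1 in supernatant measured by ELISA and expressed relative to inhibitor-free cells of each line. At least triplicate.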

The test system of experiment [2] is Mus musculus. In words: Inhibition of aP2 in 5-week old apoE -/- C57BL/6J mouse fed on western diet and 15 mg/kg/day, po drug simultaneously in early intervention study assessed as reduction of atherosclerotic lesion in en face aorta relative to control. The class given is functional. On the set-up: scale not given: the % may be the effect or the level left. The method in brief: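 Male Apoe⁻/⁻ C57BL/6J mice were fed a western diet (21% fat, 0.21% cholesterol) from 4–5 weeks of age. They were gavaged for 6 weeks with 15 mg kg⁻¹ d⁻¹ in vehicle (10% 1-methyl-2-pyrrolidone, 5% cremophor EL with ethanol, in water), starting at 5 weeks (early) or 12 weeks (late). Perfusion-fixed, pinned-out aortas were stained with Sudan IV and lesion area was quantified.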

Experiment [3] has as its system Mus musculus. In words: Effect on glucose level in 5-week old apoE -/- C57BL/6J mouse fed on western diet and 15 mg/kg/day, po drug simultaneously in 5-11 week early intervention study. The class given is functional. The method in brief: (§1)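 Male Apoe−/− mice on western diet (21% fat, 0.21% cholesterol) from 4–5 weeks of age. Oral gavage for 6 weeks from age 5 or 12 weeks; vehicle 10% 1-methyl-2-pyrrolidone, 5% cremophor EL with ethanol in water. Blood taken after 6 h fast before and after treatment. Glucose by meter; insulin by ELISA; lipids and glycerol colorimetric.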

In experiment [4] the test system is Mus musculus. Briefly: Attenuation of fatty infiltration of liver in ob/ob mouse at 40 mg/kg/day, po. It counts as functional, organism-based. The method in brief:
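Male ob/ob mice given daily oral gavage for 6 weeks starting at 8 weeks of age. Liver sections stained with haematoxylin and eosin; n = 6 per group.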

Experiment [5] concerns Mus musculus. In words: Inhibition of JNK1 activity in ob/ob mouse liver at 40 mg/kg/day, po relative to control. The class given is functional, organism-based. The method in brief: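 Liver lysates (500–1,000 μg protein) from ob/ob mice gavaged at 40 mg kg⁻¹ d⁻¹ were immunoprecipitated with JNK1 antibody. The beads were incubated with 10 μCi ³²P-γATP, 10 μM ATP and 5 μg c-jun fusion protein in Hepes pH 7.4/MgCl₂ buffer at 30 °C for 20 min. The reaction was stopped with Laemmli buffer and quantified.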

A short description of experiment [6]: Reduction of IL6 expression mouse aP2+/+ macrophage cells relative to control. It counts as functional, cell-based. The method in brief:
(§2)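 Mouse aP2⁺/⁺ and aP2-reconstituted aP2⁻/⁻ macrophage lines were grown in RPMI with FBS or 5% LPDS, with inhibitor in DMSO or vehicle. Mcp-1, Il1β, Il6 and Tnf mRNA were measured by SYBR Green qRT-PCR (annealing at 58 °C, 50 cycles), normalized to 18s rRNA and then to untreated cells. Mean ± s.e.m.; at least triplicate.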

Experiment [7] can be described thus: Reduction of IL6 expression mouse aP2-/-R macrophage cells (re-expression of aP2) relative to control. The class given is functional, cell-based. The method in brief: as §2
Experiment [8] relates to THP-1. In words: Reduction of TNF expression in human THP1 cells expressing aP2 relative to control. The class given is functional, cell-based.
In experiment [9] the test system is Mus musculus. In words: Effect on cholesterol level in ob/ob mouse at 40 mg/kg/day, po after 6 weeks relative to control. The class given is functional. The method in brief:
(§3)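 Male ob/ob mice given oral gavage daily for 6 weeks from 8 weeks old, n = 6 per group. Blood taken after 6 h fast before and after treatment; fed glucose taken at week 2. Glucose by meter on 3 μl whole blood, insulin by ultrasensitive ELISA, cholesterol, FFA and glycerol by colorimetric microplate assays.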

The test system of experiment [10] is Mus musculus. In words: Suppression of clamp hepatic glucose production in ob/ob mouse at 40 mg/kg/day, po after 4 weeks by hyperinsulinemic-euglycaemic clamp studies. It counts as functional, organism-based. The method in brief:
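Clamps were run in ob/ob mice after 4 weeks of oral gavage at 40 mg kg⁻¹ d⁻¹ (vehicle n = 7, treated n = 9), with jugular catheters placed 4 days earlier. Insulin was infused at 12.5 mU kg⁻¹ min⁻¹, 25% glucose at variable rates held basal glycaemia, and ³H-glucose ran at 0.1 μCi min⁻¹. Clamp hepatic glucose production = whole-body uptake minus glucose infusion rate.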

In experiment [11] the test system is Mus musculus. In words: Effect on insulin level in 5-week old apoE-/- C57BL/6J mouse fed on western diet and administered with 15 mg/kg/day, po drug at 12 week in 12-18 week late intervention study. It counts as functional. The method in brief:
as §1

For experiment [12], the system named is Mus musculus. Briefly: Effect on free fatty acid level in 5-week old apoE-/- C57BL/6J mouse fed on western diet and administered with 15 mg/kg/day, po drug at 12 week in 12-18 week late intervention study. It counts as functional. The method in brief: as §1
For experiment [13], the system named is Mus musculus. Briefly: Effect on glycerol level in 5-week old apoE-/- C57BL/6J mouse fed on western diet and administered with 15 mg/kg/day, po drug at 12 week in 12-18 week late intervention study. It counts as functional. The method in brief:
as §1

Experiment [14] concerns THP-1. Briefly: Reduction of cholesterol ester accumulation in human THP1 cells at 25 uM after 4 days relative to control. The class given is functional. More on the design: scale not given: the % may be the effect or the level left. The method in brief:
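THP-1 monocytes were made into macrophages with 100 nM PMA for 24 h, then loaded for 24 h with 50 μg ml⁻¹ acLDL in 5% LPDS. They were then held 4 days in 10% FBS with 25 μM inhibitor or DMSO. After hexane/isopropanol extraction, cholesterol ester was taken as total minus free cholesterol, per cellular protein.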

Experiment [15] can be described thus: Reduction in total cholesterol ester content in mouse aP2-/-R macrophage cells (re-expression of aP2) at 25 uM relative to control. It counts as functional, cell-based.
In experiment [16] the test system is THP-1. In words: Increase in ABCA1 protein level in human THP1 cells at 25 uM relative to control. The class given is functional, cell-based.
Experiment [17] concerns Macrophage. Briefly: Increase in cholesterol efflux in mouse aP2-/- macrophage cells at 25 uM relative to control. It counts as functional, cell-based. The method in brief: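 Macrophages loaded 24 h in RPMI with 5% LPDS, 1 μCi ml⁻¹ ³H-cholesterol and 50 μg ml⁻¹ acLDL, ± 25 μM inhibitor. Equilibrated 24 h in 0.2% fatty-acid-free BSA ± inhibitor, then 4 h ± APOA1 20 μg ml⁻¹. Efflux = medium ³H as % of total, per mg protein; mouse lines normalized to untreated aP2+/+.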

Experiment [18] concerns THP-1. Briefly: Reduction of Mcp1 expression in human THP1 cells expressing aP2 relative to control. It counts as functional, cell-based.
In experiment [19] the test system is Mus musculus. Briefly: Decrease in IL6 expression in ob/ob mouse adipose tissue at 40 mg/kg/day, po. The class given is functional, organism-based.
Experiment [20] relates to Mus musculus. In words: Decrease in blood glucose level in fasted ob/ob mouse at 40 mg/kg/day, po after 6 weeks. It counts as functional, organism-based. The method in brief: as §3
In a further experiment the test system is Adipocyte. Briefly: Decrease in fatty acid uptake in FABP-deficient mouse adipocytes reconstituted with exogenous aP2 after 24 hrs. It counts as functional, cell-based. The method in brief:
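Immortalized mouse pre-adipocytes differentiated with dexamethasone, IBMX, rosiglitazone and insulin, then insulin alone. Cells incubated 24 h in DMEM with 2% FBS plus inhibitor, then moved to DMEM with 2% BSA and given ³H-stearate at 37 °C for 30 min. Lysate counted by scintillation; values normalized to protein and expressed as % of untreated.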

Experiment [21] deals with THP-1. Briefly: Decrease in MCP1 production in human THP1 cells expressing aP2 after 24 hrs. The class given is functional, cell-based. The method in brief:
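THP-1 monocytes differentiated with 100 nM PMA for 24 h. Incubated 24 h in RPMI with 5% lipoprotein-deficient serum with inhibitor 0–25 μM in DMSO. Supernatant MCP-1 measured by ELISA and normalized to cellular protein. At least triplicate.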

`CCc1c(-c2ccccc2)c(-c2ccccc2)nn1-c1ccccc1-c1cccc(OCC(=O)O)c1`: the result (in the experiment on Macrophage [1]; in the experiment with Mus musculus [4]; in the experiment with Mus musculus [5]; in experiment [6]; in [7]; in the experiment on THP-1 [8]) was Active. Moreover, the outcome (in the experiment with Mus musculus [10]; in experiment [15]; in the experiment on THP-1 [16]; with THP-1 [18]; with Mus musculus [19]; with Mus musculus [20]) was Active. In addition, the outcome in the experiment on Adipocyte was Active. In addition, the Activity in the experiment on Mus musculus [2] came to 52.6%; with Mus musculus [3] it was 133.2 mg/dL; with Mus musculus [9], 285.3 mg/dL; in the experiment on Mus musculus [11] it was 2.19 ng/mL; with Mus musculus [12], 2.55 mM; in the experiment with Mus musculus [13], 3.55 mM. The Activity in the experiment with THP-1 [14] is 44%; in the experiment with THP-1 [21] it was “Dose-dependent effect”. Further, the result in the experiment on Macrophage [17] was inactive.
